Source: PubChem BioAssay
Runt-SMMHC FRET = inhibitors of human RUNX1 Runt domain binding to CBFb-SMMHC; Q01196+Q13951; Cerulean-Runt/Venus-CBFb-SMMHC FRET ratio 530/480, 1 h; inhibition, % at 20 µM; 220,000 compounds, 0.74% hits; AID 1434;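 active = mean inhibition across duplicate retests at 20 µM reaching about 50%, limit read from the data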;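 note: inhibitors lower the FRET ratio by blocking Runt binding to CBFb-SMMHC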
TbHK1 inh = blocks Trypanosoma brucei hexokinase 1 activity; recombinant TbHK1, G6PDH-coupled NADH A340; inhibition, % at 10 µM; 220,000 compounds, 0.11% hits;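 active = inhibition of 50% or more in the single-dose primary screen; inactive = inhibition below 50%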
Runt-CBFb FRET = Runt domain-CBFb interaction inhibition. Q01196+Q13951. Cerulean-Runt/Venus-CBFb FRET ratio 530/480, 1 h. inhibition, % at 20 µM. 220,000 compounds, 0.46% hits. AID 1496;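 active = inhibition over about 50% at 20 µM in the single-dose screen, limit read from the data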
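test system = Cerulean-tagged RUNX1 Runt domain (FRET donor) fusion protein | reagent = Venus-CBFb binding partner, 100 nM | incubation = protein complex preformed 1 h, compound exposure 1 h, room temperature, dark | detection = FRET fluorescence | read-out basis = loss of energy transfer signal | controls = 5 µM unlabeled CBFb as full-inhibition high control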
Hck Nef HTS = blocks Nef-activated human Hck kinase | Recombinant Hck-YEEI plus Nef, Z-Lyte FRET kinase assay | inhibition, % at 20 µM | 220,000 compounds, 0.68% hits | AID 463187;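 active = Hck-Nef kinase inhibition above about 50%, limit read from the data; inactive = inhibition below that limit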
Target sequence (P08631 whole entry, looked up): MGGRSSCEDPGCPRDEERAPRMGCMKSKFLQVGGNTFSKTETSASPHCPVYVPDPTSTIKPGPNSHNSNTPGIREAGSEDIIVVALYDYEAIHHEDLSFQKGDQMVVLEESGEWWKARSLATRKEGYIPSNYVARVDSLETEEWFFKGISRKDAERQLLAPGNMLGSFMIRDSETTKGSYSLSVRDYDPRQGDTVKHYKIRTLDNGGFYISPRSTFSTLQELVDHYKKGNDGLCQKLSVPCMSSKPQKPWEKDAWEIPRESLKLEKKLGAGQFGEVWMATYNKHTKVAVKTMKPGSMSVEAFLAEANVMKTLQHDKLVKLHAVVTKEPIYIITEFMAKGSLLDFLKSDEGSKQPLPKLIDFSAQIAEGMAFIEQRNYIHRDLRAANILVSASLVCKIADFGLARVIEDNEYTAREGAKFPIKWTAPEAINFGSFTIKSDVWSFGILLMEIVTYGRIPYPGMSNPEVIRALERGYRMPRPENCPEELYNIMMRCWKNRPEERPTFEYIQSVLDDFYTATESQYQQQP
p97 inhibitor = blocks human p97 ATPase activity; AID 1481; P55072; recombinant p97 ATPase, Kinase-Glo ATP luminescence, 3 h; inhibition, % at 8 µM; 220,000 compounds, 0.42% hits; in the data active = inhibition above about 15%
RanGTP-Impb inh = disruptors of Ran-importin-beta complex formation – biochemical, FRET, CFP-Ran, YFP-importin-beta, homogeneous, primary screen. inhibition, % (test concentration not listed). AID 2216. 300,000 compounds, 1.1% hits. cell-free CFP-Ran/YFP-importin-beta FRET ratio;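 active = more than half of the replicate wells show a fall in the fluorescence ratio signal beyond about 16%, limit read from the data, passing the limit was not always enough; inconclusive = exactly half of the replicate wells pass the set limit; inactive = fewer than half of replicates pass the limit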
p97 confirm = confirmation of human p97 ATPase inhibitors; inhibition, % at 8 µM; recombinant p97 ATPase, Kinase-Glo ATP luminescence; shares compounds with p97 inhibitor; 760 compounds, 44% hits;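 active = percent inhibition of p97 ATPase above a set limit, the primary screen's mean plus 3 SD, cut at about 15% in these data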
Each line names hits and unclear results; the compound was inactive in the other large screens (follow-up assays come after a bar, where shown). Sampled rows, rich in hits. Any-hit rate of the full collection: about 2.1%.

O=C(CCS(=O)(=O)c1ccccc1)Nc1cccc(-c2nc3ccccc3s2)c1	none
COc1ccc(C(C)=O)cc1COC(=O)c1ccc(N)c([N+](=O)[O-])c1	p97 inhibitor 18.0 | p97 confirm 22.4
O=C1c2cccc3cc([N+](=O)[O-])cc(c23)C(=O)N1c1ccccc1O	none
CN(C)CCCn1c(N)c(C#N)c2nc3ccccc3nc21	Runt-SMMHC FRET 80, p97 inhibitor 32, RanGTP-Impb inh 61 | p97 confirm inactive
CCOC(=O)c1cc2c3ccccc3n(CC)c2nc1N	none
CCOc1ccccc1C(=O)Nc1cc(Cl)ccc1O	p97 inhibitor 17.6 | p97 confirm 23.2
O=C(OCC(=O)c1c[nH]c2ccccc12)c1ccc([N+](=O)[O-])s1	p97 inhibitor 31 | p97 confirm 40
COc1ccccc1NC1=C(Cl)C(=O)N(c2ccccc2)C1=O	p97 inhibitor 17.4 | p97 confirm 27.1
CC(C(=O)N1CCCCCC1)c1ccc([N+](=O)[O-])cc1 (stereo unspecified)	none
O=C(O)C1CCCCN1S(=O)(=O)c1ccc(Cl)s1 (stereo unspecified)	none
Cc1nnc(N/N=C\c2ccc(-c3ccccc3[N+](=O)[O-])o2)n1N	p97 inhibitor 17 | p97 confirm inactive
O=C(O)c1cccc(NN=C2c3ccccc3-c3ccccc32)c1	p97 inhibitor 38 | p97 confirm 45
O=C(c1ccc([N+](=O)[O-])cc1[N+](=O)[O-])n1cnc2ccccc21	none
COc1ccc(/C=N/N(C)c2cc(=O)n(C)c(=O)[nH]2)cc1OC	p97 inhibitor 18.2 (no result: RanGTP-Impb inh) | p97 confirm inactive
O=C1C=C(Nc2ccccc2C(=O)O)c2ccccc2C1=O	p97 inhibitor 23 | p97 confirm 21
COc1cc(=O)n(C)c2ccccc12	none
O=C(c1ccco1)N1CCN(c2cc(=O)n(C3CCCCC3)c(=O)[nH]2)CC1	none
S=C(Nc1ccc2nsnc2c1)N1CCCC1	p97 inhibitor 20.6 | p97 confirm inactive
CCN(CC)S(=O)(=O)c1cccc(C(=O)N/N=C(\C)c2ccc(O)cc2O)c1	p97 inhibitor 22 | p97 confirm 22
COc1cc(OC)c(OC)cc1C#N	none
COc1cccc(/C=N/NC(=O)c2ccc3nc[nH]c3c2)c1O	none
C=CCn1c(SCc2nc3ccccc3[nH]2)nnc1-c1cccc(OC)c1	none
Cc1c(C#N)c2ncn(CCCN(C)C)c(=O)c2n1-c1ccccc1	none
N#CC1=C(SCC(=O)Nc2ccc(C(=O)O)cc2)NC(=O)CC1c1ccco1 (stereo unspecified)	p97 inhibitor 17 | p97 confirm inactive
COCC(=O)OCC(=O)Nc1ccccc1-c1ccccc1	none
CC(=O)OCC(=O)C1=CCC2C3CCC4=CC(=O)C=CC4(C)C3(F)C(OC(C)=O)CC12C (stereo unspecified)	p97 inhibitor 14.8 (no result: Runt-SMMHC FRET, Runt-CBFb FRET) | p97 confirm inactive
Cc1ccc(/C=C2/SC(=O)NC2=S)o1	Runt-SMMHC FRET 58.9, p97 inhibitor 25.8 (no result: RanGTP-Impb inh) | p97 confirm inactive
O=C(CCl)Nc1cc(-c2ccccc2)nn1-c1ccccc1	p97 inhibitor 20 | p97 confirm 32
CC(=O)c1ccc(NC(=O)CCn2c(=S)oc3ccccc32)cc1	none (no result: Runt-SMMHC FRET, TbHK1 inh, Runt-CBFb FRET, Hck Nef HTS, p97 inhibitor)
CC(=O)c1cc(CC(=O)N2CCc3c([nH]c4ccccc34)C2c2ccccn2)cs1 (stereo unspecified)	none (no result: Runt-SMMHC FRET, Runt-CBFb FRET)
CC1CCCCN1C(=O)COC(=O)CNC(=O)c1ccc(Cl)cc1Cl (stereo unspecified)	none (no result: Runt-SMMHC FRET, TbHK1 inh, Runt-CBFb FRET, Hck Nef HTS, p97 inhibitor)
CCOC(=O)c1[nH]c2ccc(Br)cc2c1NC(=O)CCN1CCCC(C)C1 (stereo unspecified)	p97 inhibitor 17 | p97 confirm inactive
COc1ccc(S(=O)(=O)Nc2nccs2)cc1OC	p97 inhibitor 17 | p97 confirm inactive
Cc1ccc(NC(=O)CSC2=C(C#N)C(c3ccco3)C3=C(CCCC3=O)N2)cc1 (stereo unspecified)	RanGTP-Impb inh inconclusive
O=C(NCC1CCCN1S(=O)(=O)c1cccs1)c1ccc([N+](=O)[O-])cc1 (stereo unspecified)	none (no result: Runt-SMMHC FRET, TbHK1 inh, Runt-CBFb FRET, Hck Nef HTS, p97 inhibitor)
O=C(NNC(=S)NC(=O)c1ccc(F)cc1)c1cccnc1	none (no result: Runt-SMMHC FRET, TbHK1 inh, Runt-CBFb FRET, Hck Nef HTS, p97 inhibitor)
CC(NC(=O)CC(c1ccccc1)c1cc(Cl)ccc1O)c1ccccc1 (stereo unspecified)	p97 inhibitor 15 | p97 confirm inactive
Cn1c2ccccc2c(=O)c2c(=O)n(Cc3ccco3)c(-c3ccc(Cl)cc3Cl)nc21	p97 inhibitor 33 | p97 confirm 24
Cc1ccc2nc(/C(C#N)=C\c3ccc([N+](=O)[O-])o3)[nH]c2c1	p97 inhibitor 15.8, RanGTP-Impb inh inconclusive | p97 confirm 32.0
COC(=O)N/N=C/c1ccc(-c2ccc(Cl)cc2Cl)o1	none
C[n+]1cccc2c(Br)ccc([O-])c21	p97 inhibitor 45.5 | p97 confirm inactive
O=C(CCc1ccccc1)NC(c1cccs1)c1cc(Cl)c2cccnc2c1O (stereo unspecified)	p97 inhibitor 19 | p97 confirm inactive
CCOc1ccc(-n2c3nc4ccccc4nc3c3c(=O)n(Cc4ccco4)cnc32)cc1	none (no result: Runt-SMMHC FRET, Runt-CBFb FRET, RanGTP-Impb inh)
Cc1csc2c(=O)sc(NC(=O)c3ccc(F)cc3Cl)nc12	p97 inhibitor 16.9 | p97 confirm 19.5
CC1=NN(c2ccc(Cl)cc2)C(=O)C1C(c1cccc(O)c1)c1c(C)[nH]n(-c2ccc(Cl)cc2)c1=O (stereo unspecified)	p97 inhibitor 17.1 | p97 confirm inactive
C=CCn1c(NC(=O)c2ccc(Br)o2)c(S(=O)(=O)c2ccccc2)c2nc3ccccc3nc21	p97 inhibitor 20, RanGTP-Impb inh 45 | p97 confirm inactive
COc1cc(OC)c(NC(=O)CNC(=O)Cn2ccc3ccccc3c2=O)cc1Cl	none (no result: Runt-SMMHC FRET, TbHK1 inh, Runt-CBFb FRET, Hck Nef HTS, p97 inhibitor)
O=C(NCCOc1ccccc1)c1ncn[nH]1	none
O=C(CCl)NNC(=O)c1c(O)c2ccccc2[nH]c1=O	p97 inhibitor 21 | p97 confirm 32
Cn1cc(C(=O)CCl)c2ccccc21	p97 inhibitor 40.4 | p97 confirm 46.6
O=C1CCCC/C1=C\Nc1ccc(O)cc1	p97 inhibitor 21.2 | p97 confirm inactive
c1cncc(-c2nc(NCc3ccc4c(c3)OCO4)c3ccccc3n2)c1	p97 inhibitor 17.3 | p97 confirm 20.6
CCCCn1nc2cc(C(=O)NCc3ccc(OC(F)(F)F)cc3)ccc2c1OC	p97 inhibitor 16.0 (no result: Runt-CBFb FRET) | p97 confirm inactive
Cc1ccc(-c2cc(NC(=O)CCl)n(-c3ccccc3)n2)cc1	p97 inhibitor 24 | p97 confirm 25
CSc1ccccc1NC(=O)Nc1ccc(F)c(Cl)c1	p97 inhibitor 24.8 | p97 confirm inactive
Cc1c(Br)c([N+](=O)[O-])nn1CCCC(=O)Nc1sc2c(c1C(N)=O)CCC(C)C2 (stereo unspecified)	none
COC(=O)\C(C(C)=O)=C(/C=C/C=C/C=C/N(C)C)N(C)C	none (no result: Runt-CBFb FRET)
